Values after ≈ are worked out from the molar mass of the structure shown.
Key:
Type in all cases: functional
Staphylococcus aureus [1] = assay: Antimicrobial activity against epidemic community acquired methicillin-resistant Staphylococcus aureus USA300 after 24 hrs by microdilution method; settings: USA300, 24 h
Outline: (§1)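 CLSI broth microdilution (M7-A6) with 2-fold serial compound dilutions in Mueller–Hinton broth. Inoculum 10⁵ cfu/mL. Strains came from NARSA, stored at −70 °C and revived on Mueller–Hinton agar days before testing. After 24 h at 37 °C, MIC read as the lowest concentration preventing visible growth. Vancomycin served as control.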

Staphylococcus aureus [2] = assay: Antimicrobial activity against hospital acquired vancomycin-intermediate Staphylococcus aureus Mu50 after 24 hrs by microdilution method; settings: Mu50, 24 h; outline: as §1
[3] = Antifungal activity against Trametes versicolor after 3 to 5 days by photometric method
Outline: (§2)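 Test compound in methanol with alkylaryl polyglycol ether emulsifier was dried in wells, then liquid potato dextrose medium with spores or mycelium of the test organism was added. Incubated 3−5 days shaking at 20 °C, 85% relative humidity. Growth was taken as the change in extinction at 620 nm before and after incubation. ED₅₀ (50% growth inhibition, ppm = μg/mL) came from a dose−response curve against untreated control.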

Pseudomonas fluorescens = assay: Antifungal activity against Pseudomonas fluorescens after 3 to 5 days by photometric method; settings: read-out: ED50 (the source's name); outline: as §2
Aspergillus niger = assay: Antifungal activity against Aspergillus niger after 3 to 5 days by photometric method; settings: read-out: ED50 (the source's name); outline: as §2
Fusarium culmorum = assay: Antifungal activity against Fusarium culmorum after 3 to 5 days by photometric method; settings: read-out: ED50 (the source's name); outline: as §2
[4] = Antifungal activity against Ustilago avenae after 3 to 5 days by photometric method; outline: as §2
[5] = Antifungal activity against Pyrenophora teres after 3 to 5 days by photometric method; outline: as §2
[6] = Antifungal activity against Leptosphaeria nodorum after 3 to 5 days by photometric method; outline: as §2
Botrytis cinerea = assay: Antifungal activity against Botrytis cinerea after 3 to 5 days by photometric method; settings: read-out: ED50 (the source's name); outline: as §2
Alternaria mali = assay: Antifungal activity against Alternaria mali after 3 to 5 days by photometric method; settings: read-out: ED50 (the source's name); outline: as §2
Pythium aphanidermatum = assay: Antifungal activity against Pythium aphanidermatum after 3 to 5 days by photometric method; settings: read-out: ED50 (the source's name); outline: as §2
Fusarium graminearum = assay: Antifungal activity against Gibberella zeae after 3 to 5 days by photometric method; settings: read-out: ED50 (the source's name)
Outline: (§3)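 Test compound in methanol with alkylaryl polyglycol ether emulsifier dried into wells. Liquid potato dextrose medium holding spores or mycelium of the fungus added. OD620 read before and after 3–5 days shaking at 20 °C, 85% relative humidity. ΔOD against untreated control fitted to a dose–response curve; ED50 (50% growth inhibition) given in ppm (μg/mL).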

Phytophthora infestans = assay: Antifungal activity against Phytophthora infestans after 3 to 5 days by photometric method; settings: read-out: ED50 (the source's name); outline: as §3
[7] = Antifungal activity against Phytophthora cryptogea after 3 to 5 days by photometric method; outline: as §2
Pyricularia oryzae = assay: Antifungal activity against Pyricularia oryzae after 3 to 5 days by photometric method; settings: read-out: ED50 (the source's name); outline: as §3
Staphylococcus aureus [8] = assay: Antimicrobial activity against Staphylococcus aureus ATCC 29213 after 24 hrs by microdilution method; settings: ATCC 29213, 24 h
Outline: (§4)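 CLSI (M7-A6) broth microdilution with 2-fold serial compound dilutions in Mueller−Hinton broth. Inoculum was 10⁵ cfu/mL, with vancomycin as control. After 24 h at 37 °C, MIC was read as the lowest concentration inhibiting visible growth.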

Staphylococcus aureus [9] = assay: Antimicrobial activity against community acquired Staphylococcus aureus MW2 after 24 hrs by microdilution method; settings: MW2, 24 h; outline: as §4
Zymoseptoria tritici = assay: Antifungal activity against Septoria tritici after 3 to 5 days by photometric method; settings: read-out: ED50 (the source's name); outline: as §2
Staphylococcus aureus [10] = assay: Antimicrobial activity against methicillin-resistant Staphylococcus aureus LT-1334 after 24 hrs by microdilution method; settings: LT-1334, 24 h
Outline: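 Broth microdilution per CLSI with 2-fold serial compound dilutions. Growth and testing in half-concentrated Mueller–Hinton broth, inoculum 10⁵ cfu/mL. MIC read after 24 h at 37 °C as the lowest concentration inhibiting visible growth.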

Staphylococcus aureus [11] = assay: Antimicrobial activity against Staphylococcus aureus SG511 after 24 hrs by broth microdilution method; settings: SG511, 24 h
Outline: (§5)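 CLSI broth microdilution with 2-fold serial compound dilutions in half-concentrated Mueller−Hinton broth. Inoculum was 10⁵ cfu/mL. After 24 h at 37 °C, MIC was read as the lowest concentration inhibiting visible growth.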

Bacillus subtilis = assay: Antimicrobial activity against Bacillus subtilis 168 after 24 hrs by broth microdilution method; settings: subsp. subtilis str. 168 ; outline: as §5

SMILES	MIC (Staphylococcus aureus [1]) [µg/mL]	MIC (Staphylococcus aureus [2]) [µg/mL]	ED50 [3] [µg/mL]	EC50 (Pseudomonas fluorescens) [µg/mL]	EC50 (Aspergillus niger) [µg/mL]	EC50 (Fusarium culmorum) [µg/mL]	ED50 [4] [µg/mL]	ED50 [5] [µg/mL]	ED50 [6] [µg/mL]	EC50 (Botrytis cinerea) [µg/mL]	EC50 (Alternaria mali) [µg/mL]	EC50 (Pythium aphanidermatum) [µg/mL]	EC50 (Fusarium graminearum) [µg/mL]	EC50 (Phytophthora infestans) [µg/mL]	ED50 [7] [µg/mL]	EC50 (Pyricularia oryzae) [µg/mL]	MIC (Staphylococcus aureus [8]) [µg/mL]	EC50 (Zymoseptoria tritici) [µg/mL]	other results
CN[C@H](CC(C)C)C(=O)N[C@H]1C(=O)N[C@@H](CC(N)=O)C(=O)N[C@H]2C(=O)N[C@H]3C(=O)N[C@H](C(=O)N[C@H](C(=O)O)c4cc(O)cc(O)c4-c4cc3ccc4O)[C@H](O)c3ccc(c(Cl)c3)Oc3cc2cc(c3O[C@@H]2O[C@H](CO)[C@@H](O)[C@H](O)[C@H]2O[C@H]2C[C@](C)(N)[C@H](O)[C@H](C)O2)Oc2ccc(cc2Cl)[C@H]1O [VANCOMYCIN]	0.25 (≈ 0.173 µM)	–	–	–	–	–	–	–	–	–	–	–	–	–	–	–	–	–	–
COc1c(Cl)c(C)c(Cl)c(O)c1C(=O)c1cc(O)cc2c1CCC(C)(C)O2	7 (≈ 17 µM)	7 (≈ 17 µM)	–	–	–	–	–	–	–	–	–	–	–	–	–	–	–	–	–
COc1c(Cl)c(C)c(Cl)c(O)c1C1NC(=O)c2c(O)cc(O)c(CC=C(C)C)c21 (racemic) [PESTALACHLORIDE A]	–	–	> 50	> 50	> 50	31.9 (≈ 72.8 µM)	> 50	33.1 (≈ 75.5 µM)	> 50	> 50	> 50	> 50	> 50	> 50	> 50	> 50	10 (≈ 22.8 µM)	> 50	MIC (Staphylococcus aureus [9]): 10 µg/mL (≈ 22.8 µM)
COc1c(Cl)c(C)c(Cl)c(O)c1C(=O)c1c(Br)c(O)cc(O)c1Br	30 (≈ 59.9 µM)	30 (≈ 59.9 µM)	> 50	> 50	> 50	0.014 (≈ 0.0279 µM)	> 50	> 50	> 50	> 50	> 50	–	> 50	> 50	> 50	> 50	–	> 50	–
COc1cc(OC)c(Br)c(C(=O)c2c(OC)c(Cl)c(C)c(Cl)c2OC)c1Br	–	–	> 50	> 50	> 50	2.2 (≈ 4.05 µM)	> 50	42 (≈ 77.3 µM)	> 50	> 50	> 50	> 50	> 50	–	> 50	12.6 (≈ 23.2 µM)	–	> 50	–
COc1cc(OC)c(CC=C(C)C)c(C(=O)c2c(O)c(Cl)c(C)c(Cl)c2OC)c1C=O	10 (≈ 21.4 µM)	15 (≈ 32.1 µM)	> 50	> 50	> 50	1.2 (≈ 2.57 µM)	> 50	5.4 (≈ 11.6 µM)	22.5 (≈ 48.1 µM)	> 50	> 50	44.4 (≈ 95 µM)	> 50	–	> 50	5 (≈ 10.7 µM)	–	> 50	–
COc1cc(OC)c(CC=C(C)C)c(C(=O)c2c(OC)c(Cl)c(C)c(Cl)c2OC)c1Br	–	–	> 50	> 50	> 50	> 50	> 50	> 50	> 50	> 50	> 50	> 50	> 50	> 50	> 50	> 50	–	> 50	–
COc1c(Cl)c(C)c(Cl)c(O)c1C1OC(=O)c2c(O)cc(O)c(CC=C(C)C)c21 (racemic) [RAC-PESTALALACTONE]	25 (≈ 56.9 µM)	–	13.1 (≈ 29.8 µM)	> 50	> 50	> 50	> 50	4.3 (≈ 9.79 µM)	> 50	> 50	> 50	> 50	> 50	–	18.9 (≈ 43 µM)	> 50	–	> 50	–
COc1c(Cl)c(C)c(Cl)c(O)c1C(=O)c1cc(O)cc(O)c1CC=C(C)C [DEFORMYL-PESTALONE]	5 (≈ 12.2 µM)	5 (≈ 12.2 µM)	–	–	–	–	–	–	–	–	–	–	–	–	–	–	–	–	–
COc1c(Cl)c(C)c(Cl)c(O)c1C(=O)c1c(C=O)c(O)cc(O)c1CC=C(C)C [PESTALONE]	10 (≈ 22.8 µM)	10 (≈ 22.8 µM)	> 50	> 50	> 50	0.12 (≈ 0.273 µM)	> 50	2.2 (≈ 5.01 µM)	22.4 (≈ 51 µM)	> 50	22.4 (≈ 51 µM)	> 50	> 50	> 50	33.9 (≈ 77.2 µM)	28.6 (≈ 65.1 µM)	16 (≈ 36.4 µM)	26.7 (≈ 60.8 µM)	MIC (Staphylococcus aureus [10]): 6.25 µg/mL (≈ 14.2 µM); MIC (Staphylococcus aureus [11]): 3.1 µg/mL (≈ 7.06 µM); MIC (Bacillus subtilis): 1.6 µg/mL (≈ 3.64 µM)
COc1c(Cl)c(C)c(Cl)c(O)c1C1c2c(CC=C(C)C)c(O)cc(O)c2C(=O)N1Cc1ccccc1 (racemic)	–	–	–	–	–	–	–	–	–	–	–	–	–	–	–	–	> 50	–	MIC (Staphylococcus aureus [9]): > 50 µg/mL
COc1c(Cl)c(C)c(Cl)c(O)c1C1c2c(CC=C(C)C)c(O)cc(O)c2C(=O)N1C (racemic)	–	–	–	–	–	–	–	–	–	–	–	–	–	–	–	–	> 50	–	MIC (Staphylococcus aureus [9]): > 50 µg/mL

From ChEMBL document CHEMBL2406919, “On the antibiotic and antifungal activity of pestalone, pestalachloride A, and structurally related compounds” (2013)
